# Reference: ChEMBL document CHEMBL4219080, “Discovery of novel 4-aryl-thieno[1,4]diazepin-2-one derivatives targeting multiple protein kinases as anticancer agents” (Bioorg Med Chem, 2018)
# Active and inactive are the calls of the source. The calls are words filed in the database; no cut-off is given here.
# Experiments:
# U-937 = experiment: Antiproliferative activity against human U937 cells after 24 hrs by MTT assay; assay type: functional; settings: U-937, 24 h
# Procedure, shortened: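 U937 cells kept in RPMI 1640 with 10% FBS, 1% penicillin/streptomycin and 25 mM HEPES (37 °C, 5% CO₂). Seeded at 5×10³ cells/well and held 24 h before exposure to 12 concentrations in 3-fold serial dilution. MTT reduction read at 570 nm. IC50 obtained by curve fitting.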
# [1] = Antiproliferative activity against human A375P cells after 24 hrs by MTT assay; assay type: functional
# Procedure, shortened: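 A375P cells grown in DMEM with 10% FBS and 1% penicillin/streptomycin at 37 °C, 5% CO₂. Harvested with trypsin-EDTA, seeded at 5×10³ cells/well and incubated 24 h before dosing with a 12-point, 3-fold serial dilution. Viability by MTT reduction, absorbance at 590 nm. IC50 derived by curve fitting.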
# [2] = biological target: T1, Macrophage colony-stimulating factor 1 receptor (Homo sapiens, UniProt P07333); experiment: Inhibition of human FMS using myelin basic protein as substrate after 40 mins in presence of [gamma-33P]-ATP by liquid scintillation counting method
# T1 sequence (P07333 whole entry): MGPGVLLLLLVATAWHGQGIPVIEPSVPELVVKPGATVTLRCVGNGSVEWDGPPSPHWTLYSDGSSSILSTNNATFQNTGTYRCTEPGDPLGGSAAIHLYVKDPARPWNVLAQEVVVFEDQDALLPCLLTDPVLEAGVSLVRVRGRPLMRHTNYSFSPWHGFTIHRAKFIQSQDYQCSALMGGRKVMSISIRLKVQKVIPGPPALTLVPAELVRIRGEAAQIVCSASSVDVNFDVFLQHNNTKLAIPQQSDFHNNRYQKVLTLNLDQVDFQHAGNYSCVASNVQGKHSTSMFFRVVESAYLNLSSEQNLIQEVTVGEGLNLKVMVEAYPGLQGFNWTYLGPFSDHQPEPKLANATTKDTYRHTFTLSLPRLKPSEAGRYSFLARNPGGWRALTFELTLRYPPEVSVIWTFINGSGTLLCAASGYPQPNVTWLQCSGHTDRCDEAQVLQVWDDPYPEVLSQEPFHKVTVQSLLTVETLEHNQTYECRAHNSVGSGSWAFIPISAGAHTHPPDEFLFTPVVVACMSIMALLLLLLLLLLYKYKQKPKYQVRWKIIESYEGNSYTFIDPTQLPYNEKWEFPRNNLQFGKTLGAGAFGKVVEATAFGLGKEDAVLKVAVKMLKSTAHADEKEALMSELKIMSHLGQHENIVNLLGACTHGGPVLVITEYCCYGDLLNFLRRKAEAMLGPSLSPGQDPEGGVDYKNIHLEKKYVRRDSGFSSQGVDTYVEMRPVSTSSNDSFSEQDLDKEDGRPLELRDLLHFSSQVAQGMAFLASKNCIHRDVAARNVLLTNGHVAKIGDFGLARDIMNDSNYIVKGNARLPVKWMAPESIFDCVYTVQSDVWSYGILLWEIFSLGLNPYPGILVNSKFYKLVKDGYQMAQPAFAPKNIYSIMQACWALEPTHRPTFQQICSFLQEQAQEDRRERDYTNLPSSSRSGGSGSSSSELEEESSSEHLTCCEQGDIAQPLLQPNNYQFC
# Procedure, shortened: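 Radiometric filter-binding assay with human FMS (5–10 mU) in 25 mM Tris pH 7.5, 0.02 mM EGTA, 0.66 mg/mL myelin basic protein and 10 mM magnesium acetate, with [γ-33P]ATP (approx. 500 cpm/pmol). Started with Mg-ATP mix and run 40 min at room temperature. Stopped with 3% phosphoric acid, spotted on P30 filtermat, washed in 75 mM phosphoric acid then methanol, scintillation counted.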
# [3] = biological target: Receptor-type tyrosine-protein kinase FLT3 (Homo sapiens) (UniProt P36888); experiment: Inhibition of human FLT3 using EAIYAAPFAKKK peptide as substrate at 10 uM after 40 mins in presence of [gamma-33P]-ATP by liquid scintillation counting method
# [4] = biological target: Vascular endothelial growth factor receptor 3 (Homo sapiens) (UniProt P35916); experiment: Inhibition of human FLT4 using poly[Glu:Tyr] (4:1) as substrate at 10 uM after 40 mins in presence of [gamma-33P]-ATP by liquid scintillation counting method
# Sequence of Vascular endothelial growth factor receptor 3 (Homo sapiens) (P35916 whole entry): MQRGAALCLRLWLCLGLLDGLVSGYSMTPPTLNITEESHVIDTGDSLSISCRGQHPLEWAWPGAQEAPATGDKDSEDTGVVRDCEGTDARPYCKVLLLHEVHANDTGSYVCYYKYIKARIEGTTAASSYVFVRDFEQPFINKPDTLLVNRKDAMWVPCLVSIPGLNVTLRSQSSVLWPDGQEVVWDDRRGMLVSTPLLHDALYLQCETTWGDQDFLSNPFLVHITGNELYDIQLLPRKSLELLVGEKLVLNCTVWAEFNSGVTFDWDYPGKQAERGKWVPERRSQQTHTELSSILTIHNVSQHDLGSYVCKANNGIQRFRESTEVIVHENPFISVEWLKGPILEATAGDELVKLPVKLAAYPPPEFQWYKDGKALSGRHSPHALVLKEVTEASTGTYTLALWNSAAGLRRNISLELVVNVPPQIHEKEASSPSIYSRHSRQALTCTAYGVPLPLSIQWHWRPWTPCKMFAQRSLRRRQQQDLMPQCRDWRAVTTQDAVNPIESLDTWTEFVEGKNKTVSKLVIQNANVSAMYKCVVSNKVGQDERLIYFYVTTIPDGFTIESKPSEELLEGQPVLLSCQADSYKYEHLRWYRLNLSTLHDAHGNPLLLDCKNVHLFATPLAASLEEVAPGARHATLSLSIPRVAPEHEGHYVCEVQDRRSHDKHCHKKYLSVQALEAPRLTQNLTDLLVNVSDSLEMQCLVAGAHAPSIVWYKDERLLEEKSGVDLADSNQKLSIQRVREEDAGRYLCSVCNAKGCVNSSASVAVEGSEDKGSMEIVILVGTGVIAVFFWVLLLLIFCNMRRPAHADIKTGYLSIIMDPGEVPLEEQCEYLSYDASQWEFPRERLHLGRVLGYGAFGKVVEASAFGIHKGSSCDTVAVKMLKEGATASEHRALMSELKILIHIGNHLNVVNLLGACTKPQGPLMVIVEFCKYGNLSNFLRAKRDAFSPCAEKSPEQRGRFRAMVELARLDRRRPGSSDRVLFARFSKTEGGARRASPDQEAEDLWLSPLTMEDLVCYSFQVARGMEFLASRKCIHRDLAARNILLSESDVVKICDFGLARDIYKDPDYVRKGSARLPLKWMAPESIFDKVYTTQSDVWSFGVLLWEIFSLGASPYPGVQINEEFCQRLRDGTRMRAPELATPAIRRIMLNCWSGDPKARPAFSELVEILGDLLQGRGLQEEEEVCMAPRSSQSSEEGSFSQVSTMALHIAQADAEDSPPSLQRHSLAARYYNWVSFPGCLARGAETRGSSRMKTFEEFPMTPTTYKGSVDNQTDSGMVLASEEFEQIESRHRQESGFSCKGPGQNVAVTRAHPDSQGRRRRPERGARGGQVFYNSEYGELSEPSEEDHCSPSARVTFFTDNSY
# [5] = biological target: T2, Platelet-derived growth factor receptor beta (Homo sapiens, UniProt P09619); experiment: Inhibition of human PDGFRb using poly[Glu:Tyr] (4:1) as substrate at 10 uM after 40 mins in presence of [gamma-33P]-ATP by liquid scintillation counting method
# T2 sequence (P09619 whole entry): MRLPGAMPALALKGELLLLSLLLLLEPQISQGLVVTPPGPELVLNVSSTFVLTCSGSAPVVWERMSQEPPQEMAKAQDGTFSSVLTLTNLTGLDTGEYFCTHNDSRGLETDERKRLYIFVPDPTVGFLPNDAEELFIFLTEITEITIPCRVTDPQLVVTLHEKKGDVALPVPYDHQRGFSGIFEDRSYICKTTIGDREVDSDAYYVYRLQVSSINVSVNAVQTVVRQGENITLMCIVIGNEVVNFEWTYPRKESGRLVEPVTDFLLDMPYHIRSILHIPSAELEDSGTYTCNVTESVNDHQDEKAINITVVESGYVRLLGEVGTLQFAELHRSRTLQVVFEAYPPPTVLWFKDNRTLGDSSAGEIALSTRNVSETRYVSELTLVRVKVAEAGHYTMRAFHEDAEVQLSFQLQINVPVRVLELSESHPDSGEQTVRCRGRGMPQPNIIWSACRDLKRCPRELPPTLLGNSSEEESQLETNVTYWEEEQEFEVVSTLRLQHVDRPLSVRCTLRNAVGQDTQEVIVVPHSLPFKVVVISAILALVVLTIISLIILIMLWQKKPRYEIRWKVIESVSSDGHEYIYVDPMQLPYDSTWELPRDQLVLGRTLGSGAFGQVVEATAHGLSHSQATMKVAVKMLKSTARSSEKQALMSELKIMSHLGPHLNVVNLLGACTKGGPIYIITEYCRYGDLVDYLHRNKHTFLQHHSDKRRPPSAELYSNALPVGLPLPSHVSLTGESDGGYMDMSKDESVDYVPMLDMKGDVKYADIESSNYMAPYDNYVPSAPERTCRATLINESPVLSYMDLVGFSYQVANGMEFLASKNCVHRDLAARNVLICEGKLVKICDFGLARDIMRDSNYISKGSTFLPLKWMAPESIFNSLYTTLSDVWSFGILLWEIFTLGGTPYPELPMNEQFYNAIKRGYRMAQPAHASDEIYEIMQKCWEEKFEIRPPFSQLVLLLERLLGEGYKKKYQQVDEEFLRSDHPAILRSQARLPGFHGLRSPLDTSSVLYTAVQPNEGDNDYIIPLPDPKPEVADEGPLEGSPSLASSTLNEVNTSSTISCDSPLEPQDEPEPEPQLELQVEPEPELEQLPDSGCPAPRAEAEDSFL
# [6] = biological target: T3, Proto-oncogene tyrosine-protein kinase receptor Ret (Homo sapiens, UniProt P07949); experiment: Inhibition of human RET using KKKVSRSGLYRSPSMPENLNRPR as substrate at 10 uM after 40 mins in presence of [gamma-33P]-ATP by liquid scintillation counting method
# T3 sequence (P07949 whole entry): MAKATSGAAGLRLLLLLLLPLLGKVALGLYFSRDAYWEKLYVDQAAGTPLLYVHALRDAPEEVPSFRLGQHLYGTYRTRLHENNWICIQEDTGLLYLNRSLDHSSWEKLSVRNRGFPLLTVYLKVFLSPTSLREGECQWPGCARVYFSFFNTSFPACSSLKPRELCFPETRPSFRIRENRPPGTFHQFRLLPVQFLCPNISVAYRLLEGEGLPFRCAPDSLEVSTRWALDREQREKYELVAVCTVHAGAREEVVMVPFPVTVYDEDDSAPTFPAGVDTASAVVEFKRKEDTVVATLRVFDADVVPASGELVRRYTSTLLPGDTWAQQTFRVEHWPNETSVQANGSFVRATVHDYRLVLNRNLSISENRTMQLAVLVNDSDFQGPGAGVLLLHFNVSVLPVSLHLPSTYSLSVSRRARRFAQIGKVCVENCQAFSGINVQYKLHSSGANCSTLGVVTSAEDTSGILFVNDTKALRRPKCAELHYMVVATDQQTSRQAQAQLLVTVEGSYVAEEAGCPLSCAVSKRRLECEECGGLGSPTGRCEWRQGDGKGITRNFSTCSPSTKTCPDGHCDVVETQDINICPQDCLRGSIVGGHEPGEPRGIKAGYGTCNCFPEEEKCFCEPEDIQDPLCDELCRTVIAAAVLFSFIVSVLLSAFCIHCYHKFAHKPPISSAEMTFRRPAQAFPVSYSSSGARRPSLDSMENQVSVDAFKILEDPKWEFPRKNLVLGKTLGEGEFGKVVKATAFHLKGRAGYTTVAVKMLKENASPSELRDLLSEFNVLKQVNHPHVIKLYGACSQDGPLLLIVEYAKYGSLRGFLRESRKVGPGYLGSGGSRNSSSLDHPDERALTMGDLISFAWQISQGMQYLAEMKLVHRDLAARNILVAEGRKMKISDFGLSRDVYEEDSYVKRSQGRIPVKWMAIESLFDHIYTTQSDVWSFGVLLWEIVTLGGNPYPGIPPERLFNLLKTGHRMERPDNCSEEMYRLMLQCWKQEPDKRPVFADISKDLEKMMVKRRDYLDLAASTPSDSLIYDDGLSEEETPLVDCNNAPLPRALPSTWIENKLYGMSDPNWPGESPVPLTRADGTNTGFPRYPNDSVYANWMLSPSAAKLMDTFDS
# [7] = biological target: T4, Receptor-type tyrosine-protein kinase FLT3 (Homo sapiens, UniProt P36888); experiment: Inhibition of FLT3 (unknown origin) after 40 mins in presence of [gamma-33P]-ATP by liquid scintillation counting method
# T4 sequence (P36888 whole entry): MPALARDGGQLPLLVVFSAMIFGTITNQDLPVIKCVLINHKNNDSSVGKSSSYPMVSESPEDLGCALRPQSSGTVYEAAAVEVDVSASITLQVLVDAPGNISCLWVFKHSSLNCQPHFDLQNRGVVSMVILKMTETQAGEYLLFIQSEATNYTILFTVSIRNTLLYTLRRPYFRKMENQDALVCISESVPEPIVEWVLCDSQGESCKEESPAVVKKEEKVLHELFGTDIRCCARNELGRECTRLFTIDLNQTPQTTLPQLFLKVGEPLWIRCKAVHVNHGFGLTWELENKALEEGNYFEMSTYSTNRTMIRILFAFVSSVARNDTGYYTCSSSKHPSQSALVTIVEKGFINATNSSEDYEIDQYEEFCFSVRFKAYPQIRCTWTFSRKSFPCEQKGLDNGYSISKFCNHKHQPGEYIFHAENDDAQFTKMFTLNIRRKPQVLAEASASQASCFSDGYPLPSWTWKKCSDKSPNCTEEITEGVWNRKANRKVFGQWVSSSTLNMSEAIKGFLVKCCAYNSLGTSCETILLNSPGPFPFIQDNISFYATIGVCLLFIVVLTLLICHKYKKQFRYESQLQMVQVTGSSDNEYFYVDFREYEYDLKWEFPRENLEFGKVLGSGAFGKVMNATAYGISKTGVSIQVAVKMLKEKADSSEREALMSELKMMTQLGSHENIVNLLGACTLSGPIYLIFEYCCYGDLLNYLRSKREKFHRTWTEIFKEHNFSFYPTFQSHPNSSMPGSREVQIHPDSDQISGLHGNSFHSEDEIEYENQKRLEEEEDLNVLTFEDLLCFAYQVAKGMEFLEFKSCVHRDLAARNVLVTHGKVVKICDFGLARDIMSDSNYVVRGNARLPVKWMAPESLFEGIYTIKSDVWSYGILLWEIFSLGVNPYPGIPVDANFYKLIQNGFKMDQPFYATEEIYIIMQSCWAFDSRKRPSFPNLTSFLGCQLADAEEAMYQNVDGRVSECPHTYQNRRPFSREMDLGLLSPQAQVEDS
# [8] = biological target: T2, Platelet-derived growth factor receptor beta; experiment: Inhibition of PDGFRb (unknown origin) after 40 mins in presence of [gamma-33P]-ATP by liquid scintillation counting method
# [9] = biological target: T3, Proto-oncogene tyrosine-protein kinase receptor Ret; experiment: Inhibition of RET (unknown origin) after 40 mins in presence of [gamma-33P]-ATP by liquid scintillation counting method
# [10] = biological target: T1, Macrophage colony-stimulating factor 1 receptor; experiment: Inhibition of human FMS using myelin basic protein as substrate at 10 uM after 40 mins in presence of [gamma-33P]-ATP by liquid scintillation counting method
SMILES,GI50 (U-937),GI50 [1],further results
O=C1CC(c2ccc(NC(=O)c3ccc(Cl)c(C(F)(F)F)c3)cc2)=Nc2cscc2N1,,7.85 µM,
O=C1CC(c2cccc(NC(=O)c3cnc4ccccc4c3)c2)=Nc2cscc2N1,,6.87 µM,
O=C1CC(c2cccc(NC(=O)c3ccc(Cl)c(C(F)(F)F)c3)c2)=Nc2cscc2N1,,4.99 µM,
CN1CCN(c2cc(C(=O)Nc3cccc(C4=Nc5cscc5NC(=O)C4)c3)cc(C(F)(F)F)c2)CC1,,3.04 µM,
O=C1CC(c2cccc(NC(=O)c3cc(N4CCOCC4)cc(C(F)(F)F)c3)c2)=Nc2cscc2N1,,1.98 µM,
CCN1CCN(Cc2ccc(NC(=O)Nc3ccc(C4=Nc5cscc5NC(=O)C4)cc3)cc2C(F)(F)F)CC1,,0.32 µM,IC50 [2]: 0.00373 µM; inhibition [3]: Active; inhibition [4]: Active; inhibition [5]: Active; inhibition [6]: Active; IC50 [7]: 0.0279 µM; IC50 [8]: 0.0634 µM; IC50 [9]: 0.0716 µM; inhibition [10]: Active
O=C1CC(c2ccc(NC(=O)c3cc(N4CCOCC4)cc(C(F)(F)F)c3)cc2)=Nc2cscc2N1,,3.45 µM,
O=C(Cc1ccc(-c2ccccc2)cc1)Nc1ccc(C2=Nc3cscc3NC(=O)C2)cc1,,8.7 µM,
O=C1CC(c2ccc(NC(=O)c3cnn(-c4ccccc4)c3C(F)(F)F)cc2)=Nc2cscc2N1,,6.85 µM,
O=C1CC(c2ccc(NC(=O)Nc3ccc(Cl)c(Cl)c3)cc2)=Nc2cscc2N1,,2.06 µM,
CC(=O)N1CCC(C(=O)Nc2ccc(C3=Nc4cscc4NC(=O)C3)cc2)CC1,,> 30 µM,
Cc1c(C)c2c(c(C)c1O)CC[C@](C)(C(=O)Nc1cccc(C3=Nc4cscc4NC(=O)C3)c1)O2,,> 30 µM,

# Second part, led by results:
GI50 (U-937),SMILES,GI50 [1],further results
9.64 µM,O=C1CC(c2cccc(NC(=O)c3cnn(-c4ccccc4)c3C(F)(F)F)c2)=Nc2cscc2N1,,
> 30 µM,O=C(Cc1c[nH]c2ccccc12)Nc1ccc(C2=Nc3cscc3NC(=O)C2)cc1,> 30 µM,
4.55 µM,O=C1CC(c2cccc(NC(=O)Nc3ccc(Cl)cc3)c2)=Nc2cscc2N1,5.04 µM,
3.2 µM,O=C1CC(c2cccc(NC(=O)Nc3ccc(Cl)c(Cl)c3)c2)=Nc2cscc2N1,11 µM,
4.08 µM,O=C1CC(c2ccc(NC(=O)Nc3ccc(Cl)c(C(F)(F)F)c3)cc2)=Nc2cscc2N1,1.7 µM,
> 30 µM,O=C(Cc1c[nH]c2ccccc12)Nc1cccc(C2=Nc3cscc3NC(=O)C2)c1,> 30 µM,
1.03 µM,O=C1CC(c2cccc(NC(=O)c3ccccc3-c3ccccc3)c2)=Nc2cscc2N1,3.25 µM,
14.3 µM,O=C1CC(c2cccc(NC(=O)Nc3ccc(Cl)c(C(F)(F)F)c3)c2)=Nc2cscc2N1,8.25 µM,
2.34 µM,CNC(=O)c1cc(Oc2ccc(NC(=O)Nc3ccc(Cl)c(C(F)(F)F)c3)cc2)ccn1 [SORAFENIB],3.4 µM,
> 30 µM,CN1CCN(c2cc(C(=O)Nc3ccc(C4=Nc5cscc5NC(=O)C4)cc3)cc(C(F)(F)F)c2)CC1,> 30 µM,
2.75 µM,CCN1CCN(Cc2ccc(NC(=O)Nc3cccc(C4=Nc5cscc5NC(=O)C4)c3)cc2C(F)(F)F)CC1,1.82 µM,
0.964 µM,O=C1CC(c2ccc(NC(=O)Nc3ccc(Cl)cc3)cc2)=Nc2cscc2N1,3.12 µM,
3.77 µM,O=C1CC(c2ccc(NC(=O)c3ccccc3-c3ccccc3)cc2)=Nc2cscc2N1,> 30 µM,
